B1: Osa-1-4 twister ribozyme (parent)
chain: CCGCCUAACACUGCCAAUGCCGGUCCCAAGCCCGGAUAAAAGUGGAGGGGGCGG

Variants of: B1
Assay: self-cleavage, relative activity (ratio to wild type); higher = more cleavage; co-transcriptional
Method in brief: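 The 48 positions downstream of the cleavage site in a DNA template for a 54-nucleotide Oryza sativa twister ribozyme carried 97 % wild-type base and 1 % of each other base. After in vitro transcription (2 h, 37 °C) with co-transcriptional self-cleavage, the RNA was reverse-transcribed with a template-switching oligonucleotide, PCR-amplified and deep-sequenced. Relative activity is the fraction cleaved, judged by reads with or without upstream sequence and normalised to wild type.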

| Variant | self-cleavage |
| --- | --- |
| CCGCCUAACACGGCCAAUGCCGGUCCCAAGCCCGGAUCAAAGUGGAGGGGGCGG [A38C U12G] | 0.29 |
| CCGCCUAACACAGCCAAUGCCGGUCCCAAGCCCGGAUCAAAGUGGAGGGGGCGG [A38C U12A] | 0.92 |
| CCGCCUAACACCGCCAAUGCCGGUCCCAAGCCCGGAUCAAAGUGGAGGGGGCGG [A38C U12C] | 0.38 |
| CCGCCUAACACUGCCAAUGCCGGUCCCAAGCCCGGAUGAAAGUGGAGGGGGCGG [A38G] | 1.01 |
| CCGCCUAAAACUGCCAAUGCCGGUCCCAAGCCCGGAUGAAAGUGGAGGGGGCGG [A38G C9A] | 0.45 |
| CCGCCUAAGACUGCCAAUGCCGGUCCCAAGCCCGGAUGAAAGUGGAGGGGGCGG [A38G C9G] | 0.88 |
| CCGCCUAACACUGCCAACGCCGGUCCCAAGCCCGGAUCAAAGUGGAGGGGGCGG [A38C U18C] | 0.99 |
| CCGCCUAACACUGCCAAGGCCGGUCCCAAGCCCGGAUCAAAGUGGAGGGGGCGG [A38C U18G] | 0.81 |
| CCGCCUAACACUGCCAAAGCCGGUCCCAAGCCCGGAUCAAAGUGGAGGGGGCGG [A38C U18A] | 0.98 |
| CCGCCUAACACUGCCAAUGCCGGUCCCAAGCCCGGAUGAACGUGGAGGGGGCGG [A38G A41C] | 0.98 |
| CCGCCUAACACUGCCAAUGCCGGUCCCAAGCCCGGAUGAAUGUGGAGGGGGCGG [A38G A41U] | 1.01 |
| CCGCCUAACACUGCCAAUGCCGGUCCCAAGCCCGGAUGAAGGUGGAGGGGGCGG [A38G A41G] | 0.75 |
| CCGCCUAACACUGCCAAUGCCGGUCCCAAGCCCGGAUCAAAGUGGAGGUGGCGG [A38C G49U] | 0.1 |
| CCGCCUAACACUGCCAAUGCCGGUCCCAAGCCCGGAUCAAAGUGGAGGGGGCUG [A38C G53U] | 0.24 |
| CCGCCUAACACUGCCAAUGCCGGUCCCAAGCCCGGAUCAAAGUGGAGGGGGCCG [A38C G53C] | 0.08 |
| CCGCCUAACACUGCCAAUGCCGGUCCCAAGCCCGGAUCAAAGUGGAGGGGGCAG [A38C G53A] | 0.84 |
| CCGCCUAGCACUGCCAAUGCCGGUCCCAAGCCCGGAUGAAAGUGGAGGGGGCGG [A38G A8G] | 0.55 |
| CCGCCUAUCACUGCCAAUGCCGGUCCCAAGCCCGGAUGAAAGUGGAGGGGGCGG [A38G A8U] | 0.27 |
| CCGCCUACCACUGCCAAUGCCGGUCCCAAGCCCGGAUGAAAGUGGAGGGGGCGG [A38G A8C] | 0.07 |
| CCGCCUAACACUGCCAAUGCCGGUCCCAAGCCCGGAUCAAAGUGGAGGGUGCGG [A38C G50U] | 1.04 |
| CCGCCUAACACUGCCAAUGCCGGUCCCAAGCCCGGAUCAAAGUGGAGGGCGCGG [A38C G50C] | 1.01 |
| CCGCCUAACACUGCCAAUGCCGGUCCCAAGCCCGGAUCAAAGUGGAGGGAGCGG [A38C G50A] | 0.75 |
| CCGCCUAACACUGCCAAUGCCGGUCCCAAGCCCGGAUCAAAGUGGAGGGGCCGG [A38C G51C] | 0.09 |
| CCGCCUAACACUGCCAAUGCCGGUCCCAAGCCCGGAUCAAAGUGGAGGGGACGG [A38C G51A] | 0.69 |
| CCGCCUAACACUGCCAAUGCCGGUCCCAAGCCCGGAUCAAAGUGGAGGGGUCGG [A38C G51U] | 0.37 |

| Variant | self-cleavage |
| --- | --- |
| CCGCCUAACACUGCCAAUGCCGGUCCCAAGCCCGGAUCAAAGAGGAGGGGGCGG [A38C U43A] | 0.88 |
| CCGCCUAACACUGCCAAUGCCGGUCCCAAGCCCGGAUCAAAGCGGAGGGGGCGG [A38C U43C] | 0.38 |
| CCGCCUAACACUGCCAAUGCCGGUCCCAAGCCCGGAUCAAAGGGGAGGGGGCGG [A38C U43G] | 0.34 |
| CCGCCUAACACUGCCAAUGCCGGUCCCAAGCCCGGAUCAAAGUGGAGGGGGCGA [A38C G54A] | 0.96 |
| CCGCCUAACACUGCCAAUGCCGGUCCCAAGCCCGGAUCAAAGUGGAGGGGGCGC [A38C G54C] | 0.93 |
| CCGCCUAACACUGCCAAUGCCGGUCCCAAGCCCGGAUCAAAGUGGAGGGGGCGU [A38C G54U] | 0.94 |
| CCGCCUAACACUGCCAAUGCCGGGCCCAAGCCCGGAUCAAAGUGGAGGGGGCGG [A38C U24G] | 0.04 |
| CCGCCUAACACUGCCAAUGCCGGCCCCAAGCCCGGAUCAAAGUGGAGGGGGCGG [A38C U24C] | 0.26 |
| CCGCCUAACACUGCCAAUGCCGGACCCAAGCCCGGAUCAAAGUGGAGGGGGCGG [A38C U24A] | 0.16 |
| CCGCCUAACACUGCCAAUGCCGGUCCCAAGCCCGGAUGAAAGUGGCGGGGGCGG [A38G A46C] | 0.08 |
| CCGCCUAACACUGCCAAUGCCGGUCCCAAGCCCGGAUGAAAGUGGUGGGGGCGG [A38G A46U] | 0.07 |
| CCGCCUAACACUGCCAAUGCCGGUCCCAAGCCCGGAUGAAAGUGGGGGGGGCGG [A38G A46G] | 0.08 |
| CCGCCUAACACUGCCAAUGCCGGUCCCAAGCCCGGAUGCAAGUGGAGGGGGCGG [A38G A39C] | 0.97 |
| CCGCCUAACACUGCCAAUGCCGGUCCCAAGCCCGGAUGGAAGUGGAGGGGGCGG [A38G A39G] | 0.4 |
| CCGCCUAACACUGCCAAUGCCGGUCCCAAGCCCGGAUGUAAGUGGAGGGGGCGG [A38G A39U] | 0.98 |
| CCGCCUUACACUGCCAAUGCCGGUCCCAAGCCCGGAUGAAAGUGGAGGGGGCGG [A38G A7U] | 0.08 |
| CCGCCUGACACUGCCAAUGCCGGUCCCAAGCCCGGAUGAAAGUGGAGGGGGCGG [A38G A7G] | 0.31 |
| CCGCCUCACACUGCCAAUGCCGGUCCCAAGCCCGGAUGAAAGUGGAGGGGGCGG [A38G A7C] | 0.06 |
| CCGCCUAACACUGCCAAUGCCGGUCCCAAGCCCGGAUGACAGUGGAGGGGGCGG [A38G A40C] | 0.07 |
| CCGCCUAACACUGCCAAUGCCGGUCCCAAGCCCGGAUGAUAGUGGAGGGGGCGG [A38G A40U] | 0.32 |
| CCGCCUAACACUGCCAAUGCCGGUCCCAAGCCCGGAUGAGAGUGGAGGGGGCGG [A38G A40G] | 0.6 |
| CCGCCUAACACUGCCAAUGCCGGUCCCAAGCCCGGAACAAAGUGGAGGGGGCGG [A38C U37A] | 1.05 |
| CCGCCUAACACUGCCAAUGCCGGUCCCAAGCCCGGAGCAAAGUGGAGGGGGCGG [A38C U37G] | 0.99 |
| CCGCCUAACACUGCCAAUGCCGGUCCCAAGCCCGGACCAAAGUGGAGGGGGCGG [A38C U37C] | 1 |
